In ChEMBL document CHEMBL2163271, “Antitumor agents 295. E-ring hydroxylated antofine and cryptopleurine analogues as antiproliferative agents: design, synthesis, and mechanistic studies” (J Med Chem, 2012) one finds IC50 and Activity data, which are given here for 21 compounds.

Assay [1] is described as follows: Cytotoxicity against human KBVIN cells overexpressing P-gp after 2 hrs by methylene blue staining-based spectrophotometric analysis. The format is functional, cell-based.
The test system of a further assay is DU-145. The assay is described as follows: Cytotoxicity against human DU145 cells after 2 hrs by methylene blue staining-based spectrophotometric analysis. The format is functional, cell-based. Conditions: DU-145, 2 h.
The subject of assay [2] is A549. Description: Cytotoxicity against human A549 cells after 2 hrs by methylene blue staining-based spectrophotometric analysis. The format is functional, cell-based. Conditions: A549, 2 h.
The subject of the next assay is KB. Description: Cytotoxicity against human KB cells after 2 hrs by methylene blue staining-based spectrophotometric analysis. The format is functional, cell-based.
The next assay deals with SK-BR-3. Description: Cytotoxicity against human SKBR3 cells after 2 hrs by methylene blue staining-based spectrophotometric analysis. It is filed as functional, cell-based. Conditions: SK-BR-3, 2 h.
Assay [3] can be described thus: Cytotoxicity against human CL1-0 cells assessed as cell viability after 48 hrs by SRB assay. It is filed as functional, cell-based. Conditions: CL1-0, 48 h. The method in brief:
(§1)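 Human NSCLC lines (CL1-0, CL1-5, PC9, PC9IR) exposed to increasing compound concentrations for 48 h. Growth read by sulforhodamine B (SRB) staining, with IC50 in nM taken from the dose-response.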

The subject of assay [4] is A549. Description: Downregulation of cyclin D protein expression in human A549 cells at 3.6 to 100 nM after 48 hrs by Western blot analysis. The format is functional, cell-based. (In general: In western blotting, separated proteins are transferred to a membrane and probed.)
For the next assay, the system named is MRC5. Description: Cytotoxicity against human MRC5 cells assessed as cell viability after 48 hrs by SRB assay. Conditions: MRC5, 48 h. It is filed as functional, cell-based.
Assay [5] has as its system A549. Description: Downregulation of beta-catenin protein expression in human A549 cells at 3.6 to 100 nM after 48 hrs by Western blot analysis.
A further assay deals with PC-9. The assay is described as follows: Cytotoxicity against human PC9 cells assessed as cell viability after 48 hrs by SRB assay. The format is functional, cell-based. Conditions: PC-9, 48 h. An outline of the steps: as §1
(Sulforhodamine B stains cellular protein and so reports cell mass.)

For another assay, the system named is HCT-8. The assay is described as follows: Cytotoxicity against human HCT8 cells after 2 hrs by methylene blue staining-based spectrophotometric analysis. The format is functional, cell-based. Conditions: HCT-8, 2 h.
The nature of assay [6]: Cytotoxicity against human PC9IR cells assessed as cell viability after 48 hrs by SRB assay. The format is functional, cell-based. An outline of the steps: as §1
Assay [7] is described as follows: Cytotoxicity against human CL1-5 cells assessed as cell viability after 48 hrs by SRB assay. Conditions: CL1-5, 48 h. The format is functional, cell-based. The method in brief: as §1
In assay [8] the test system is A549. The assay is described as follows: Cytotoxicity against human A549 cells assessed as cell viability after 48 hrs by SRB assay. Conditions: A549, 48 h. It is filed as functional, cell-based.
Assay [9] has as its system A549. The assay is described as follows: Downregulation of HSP90 protein expression in human A549 cells at 3.6 to 100 nM after 48 hrs by Western blot analysis. It is filed as functional, cell-based. The method in brief: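 A549 cells treated with graded compound concentrations for 48 h. Whole-cell extracts were immunoblotted with antibody against HSP90.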

Activity calls are given as the source filed them. The calls are words filed in the database; no cut-off is given here.

Regarding `COc1ccc2c3c(c4cc(OC)c(OC)cc4c2c1)C[C@H]1CCCN1C3` [(-)-ANTOFINE], in assay [1], 25 nM corresponded to half-maximal inhibition (IC50).
As to `COc1ccc2c3c(c4cc(OC)c(OC)cc4c2c1)C[C@H]1[C@H](O)CCN1C3`, the IC50 (in general, the concentration needed to halve the response being measured) in assay [1] stood at 640 nM; with DU-145 it was 850 nM; with A549 [2] it was 270 nM; in the assay on KB, 500 nM.
On to `COc1ccc2c3c(c4cc(OC)c(OC)cc4c2c1)C[C@H]1CCC(=O)CN1C3`, for which the IC50 in the assay with SK-BR-3 came to 3340 nM; in assay [1], 1480 nM; with DU-145, 1700 nM; with A549 [2], 910 nM; in the assay on KB it was 734 nM.
Regarding `COc1ccc2c3c(c4cc(OC)c(OC)cc4c2c1)C[C@H]1C[C@H](O)[C@@H](O)CN1C3`, the half-inhibitory concentration (IC50) in assay [1] stood at 2170 nM; in the assay on DU-145, 600 nM; with A549 [2], 550 nM; with KB, 840 nM.
Regarding `COc1ccc2c3c(c4cc(OC)c(OC)cc4c2c1)C[C@H]1CC[C@@H](O)CN1C3`, the IC50 came to 348 nM with SK-BR-3; 45 nM in [1]; 66 nM with DU-145; 82 nM with A549 [2]; 33 nM with KB.
For the compound `COc1ccc2c3c(c4cc(OC)c(OC)cc4c2c1)C[C@H]1C[C@H](O)CN1C3`, the IC50 turned out to be 2210 nM in assay [1], 1800 nM with DU-145, 2270 nM in the assay on A549 [2] and 1810 nM with KB.
With `COc1ccc2c3c(c4cc(OC)c(OC)cc4c2c1)C[C@H]1CCCCN1C3` [CRYPTOPLEURINE], the IC50 in assay [3] is 5 nM; with MRC5, 14 nM; with PC-9, 5.5 nM; in the assay on HCT-8 it was 1.91 nM; with DU-145, 1.59 nM; in assay [6], 6.8 nM. In addition, the IC50 was 1.38 nM in the assay with A549 [2], 1.51 nM with KB, 1.8 nM in [7] and 1.9 nM with A549 [8]. In addition, the outcome in the assay on A549 [4], in the assay on A549 [5] and in the assay on A549 [9] was Active.
As for `COc1ccc2c3c(c4cc(OC)c(OC)cc4c2c1)C[C@H]1[C@@H](O)CCCN1C3`, the IC50 in assay [1] was found to be 25 nM; in the assay with DU-145 it was 33 nM; in the assay with A549 [2] it was 10 nM; in the assay with KB, 25 nM.
As for `COc1ccc2c3c(c4cc(OC)c(OC)cc4c2c1)C[C@H]1C[C@@H](OC)CCN1C3`, the IC50 in assay [1] was determined as 3690 nM; with DU-145, 3570 nM; in the assay with A549 [2] it was 7110 nM; in the assay on KB it was 5240 nM.
As for `COc1ccc2c3c(c4cc(OC)c(OC)cc4c2c1)C[C@H]1[C@H](O)CCCN1C3`, the IC50 in assay [1] was determined as 120 nM; with DU-145, 200 nM; in the assay on A549 [2] it was 69 nM; in the assay with KB, 300 nM.
As to `COc1ccc2c3c(c4cc(OC)c(OC)cc4c2c1)C[C@H]1CC[C@H](O)CN1C3`, the 50% inhibitory concentration (IC50) came to 6440 nM in the assay on SK-BR-3; 3070 nM in assay [1]; 2250 nM with DU-145; 2510 nM in the assay on A549 [2]; 2250 nM in the assay with KB.
Take `COc1ccc2c3c(c4cc(OC)c(OC)cc4c2c1)C[C@H]1CC(=O)CN1C3`: the IC50 in [1] was 430 nM; in the assay with DU-145 it was 710 nM; with A549 [2] it was 290 nM; with KB it was 500 nM.
Consider `COc1ccc2c3c(c4cc(OC)c(OC)cc4c2c1)C[C@H]1C[C@@H](O)[C@H](O)CN1C3`, for which the IC50 in [1] is 12600 nM; in the assay on DU-145 it was 1710 nM; with A549 [2], 14500 nM; in the assay on KB, 17500 nM.
Take `COc1ccc2c3c(c4cc(OC)c(OC)cc4c2c1)C[C@H]1C[C@@H](O)CCN1C3`: the IC50 stood at 295 nM in the assay on SK-BR-3; 78 nM in assay [1]; 59 nM in the assay with DU-145; 72 nM in the assay on A549 [2]; 43 nM with KB.
In the case of `COc1ccc2c3c(c4cc(OC)c(OC)cc4c2c1)C[C@H]1COCCN1C3`, the IC50 in the assay with MRC5 amounted to 252 nM; with A549 [8] it was 40 nM.
With `CC[C@@]1(O)CCN2Cc3c(c4cc(OC)c(OC)cc4c4cc(OC)ccc34)C[C@H]2C1`, the IC50 is 870 nM in [1], 770 nM in the assay on DU-145, 990 nM with A549 [2] and 920 nM with KB.
As to `COc1ccc2c3c(c4cc(OC)c(OC)cc4c2c1)C[C@H]1C[C@@H](O)CN1C3`, the IC50 in assay [1] is 640 nM; with DU-145 it was 700 nM; in the assay on A549 [2], 610 nM; with KB, 780 nM.
`COc1ccc2c3c(c4cc(OC)c(OC)cc4c2c1)C[C@H]1C[C@H](OC)CCN1C3`: the IC50 in assay [1] worked out at 66 nM; in the assay with DU-145 it was 56 nM; in the assay on A549 [2], 25 nM; with KB, 100 nM.
Take `COc1ccc2c3c(c4cc(OC)c(OC)cc4c2c1)C[C@H]1[C@@H](O)CCN1C3`: the IC50 in [1] came out at 3420 nM; in the assay on DU-145 it was 3200 nM; in the assay with A549 [2] it was 2810 nM; in the assay on KB it was 1830 nM.
For the compound `COc1ccc2c3c(c4cc(OC)c(OC)cc4c2c1)C[C@H]1CC(=O)CCN1C3`, the IC50 worked out at 43 nM in assay [1], 45 nM in the assay on DU-145, 28 nM in the assay with A549 [2] and 50 nM in the assay with KB.
Take `COC1=C[C@@H]2Cc3c(c4ccc(OC)cc4c4cc(OC)c(OC)cc34)CN2C1`: the IC50 in [1] is 2640 nM; in the assay with DU-145 it was 10300 nM; with A549 [2], 5970 nM; in the assay with KB it was 12000 nM.
